The structures appear in SMILES notation. Active and inactive are the calls of the source. The calls are words filed in the database; no cut-off is given here.

The experiment deals with Mycobacterium tuberculosis. Kind of experiment: Induction of membrane disruption in Mycobacterium bovis BCG ATCC 35734 harboring piniBAC-RFP assessed as increase in iniBAC cluster transactivation up to 100 uM after 24 hrs by RFP-based fluorescence assay. Conditions: BCG str. ATCC 35743. It counts as functional, organism-based. The method in brief:
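Recombinant M. bovis carrying iniBAC promoter-driven RFP treated 24 h with 0.4–100 μM; promoter induction read as RFP fluorescence; isoniazid as positive control.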

`NNC(=O)c1ccncc1`: the outcome was Active.

As for `COc1cccc2ccn(CCCCC[P+](c3ccccc3)(c3ccccc3)c3ccccc3)c12.[I-]`, the outcome was inactive.

The values above are taken from ChEMBL document CHEMBL4130564, “Indolylalkyltriphenylphosphonium Analogues Are Membrane-Depolarizing Mycobactericidal Agents” (ACS Med Chem Lett, 2017).
